# In PubChem BioAssay AID1296 (Columbia University Molecular Screening Center, 2008):
# The campaign covered roughly 130,000 compounds. About 1,000 (0.77%) were called active. Not shown: some 1% with an inconclusive outcome.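 Rule for the calls: active = activation at 2 µM above a set limit, confirmed on inspection of the cell images; inconclusive = above the set limit but not confirmed on image inspection; inactive = the rest.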 The full list was thinned out, with actives kept by preference.
# Test: activators of insulin promoter-driven GFP, primary screen, imaging, TRM-6 cells (human fetal islet line), eGFP reporter, cell count (AID 1296;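 for activation: share of cells whose green reporter signal exceeds an intensity cutoff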;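 for normalized cell count: cells counted after 48 h compound exposure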)
# Settings: at 2 µM; activation: stronger effect = higher value, plate-scaled: unstimulated 0, stimulated control 100; normalized cell count: measured here: cell count (toxicity)
# Procedure, shortened: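 Assay system: TRM-6 human fetal islet cells, insulin promoter–eGFP reporter; Also added: 0.75 µM tamoxifen as reporter inducer; Schedule: 15 h tamoxifen pre-treatment, 48 h compound treatment at 37 °C; Signal: fixed-cell fluorescence microscopy, eGFP plus Hoechst; Read-out: percent activation from GFP-positive cell fraction; Control set: stimulated and unstimulated wells.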
Compound,activation,normalized cell count [%]
CCc1ccc(NC(=O)Nc2ccncc2)cc1,268% (active),67.1
CC1CCCN(CCOCCOc2ccccc2-c2ccccc2)C1 (stereo unspecified),7.14% (inactive),133
Cc1cc(NC(=O)COC(=O)COc2ccc(Cl)cc2C)c([N+](=O)[O-])cc1C,0% (inactive),143
COc1ccc(C)cc1Nc1nc(-c2c(C)[nH]c3ccccc23)cs1,-3.7% (inactive),68.8
COC(=O)c1ccccc1NC(=S)NC(=O)c1ccccc1F,0% (inactive),112
CC1C/C(=N/NC(=O)c2cccs2)CC(C)(C)C1 (stereo unspecified),7.25% (inactive),112
COc1ccc(S(=O)(=O)N2CCC(C(=O)N3CCc4ccccc4C3)CC2)cc1OC,8.7% (inactive),157
CC(C)C(C)(C#N)NC(=O)CSc1nncn1-c1ccccc1 (stereo unspecified),-7.14% (inactive),91.1
COc1cc(NS(=O)(=O)c2ccc(N=Cc3c(C)[nH]n(-c4ccccc4)c3=O)cc2)nc(OC)n1,3.7% (inactive),98.8
CN(c1ccc(OCC(=O)OCC(=O)Nc2cccc([N+](=O)[O-])c2)cc1)S(=O)(=O)c1ccc(F)cc1,-8.57% (inactive),119
CCOC(=O)CNC(=O)CSc1ccc2nnc(-c3cccnc3)n2n1,0% (inactive),132
CCCN1CC=C2C(C#N)=C(N)C(C#N)(C#N)C(c3cc(OC)ccc3OC)C2C1 (stereo unspecified),178% (active),123
Cc1cc(C)cc(NC(=O)c2cccc(NC(=O)C3C4CC5OC(=O)C3C5C4)c2)c1 (stereo unspecified),76.7% (active),85.6
Cc1ccnc(NC(=O)Cn2ccc([N+](=O)[O-])n2)c1,5.71% (inactive),124
O=C(Nc1ccncc1)c1c(F)cccc1F,-5.26% (inactive),90.9
CCCCc1nc(NCc2ccccc2)c(C#N)c2c1CCCC2,-3.7% (inactive),115
O=C(CSCc1ccc([N+](=O)[O-])cc1)Nc1cccc(C(=O)Nc2ccccc2C(=O)O)c1,8.33% (inactive),107

Compound,activation,normalized cell count [%]
CCNC(=S)N(CCc1c(C)[nH]c2ccc(C)cc12)Cc1ccco1,340% (active),55.7
CC(C)COP(=O)(c1ccc(N(C)C)cc1)C(Nc1ccccc1)c1cccnc1 (stereo unspecified),2.94% (inactive),145
N#CCC(=O)NC(=O)NCC1CC1,9.09% (inactive),118
Cc1cccc(NC(=O)COc2ccccc2C)n1,406% (active),56.6
CCOC(=O)N1CCN(C(=O)COc2ccc(Cl)cc2C)CC1,193% (inactive),63.4
CCN(CC(=O)Nc1ccc(Cl)c(S(=O)(=O)N(C)C)c1)Cc1nc2ccccc2c(=O)[nH]1,8.33% (inactive),83.9
Cc1nn2c3cc(N4CCOCC4)ccc3nc2c2ccccc12,63.5% (inactive),79.7
Cc1ccc(-n2c(Cc3cccs3)nnc2SCC(=O)OC(C)C)cc1,-7.69% (inactive),48
COc1cc(OC)cc(-c2nc3ccccc3c(=O)n2NC(=O)c2cccnc2Cl)c1,-5.56% (inactive),107
N#C/C(=C/c1ccc(N2CCOCC2)o1)C(=O)N1CCOCC1,7.69% (inactive),59.4
CSc1ccccc1NC(=O)Cc1ccc(Br)cc1,-3.85% (inactive),70.6
CCOC(=O)c1c(NC(=O)c2ccc(Br)o2)sc2c1CCCC2,-3.7% (inactive),119
CN(C)CCCCCN(C)Cc1cc2ccccc2o1,319% (active),86.1
COc1ccc(C)cc1NC(=O)CSc1ccc(Cl)cc1,-5.56% (inactive),93.7
CCOC(=O)NN1C(=O)c2ccccc2NC1c1ccccc1O (stereo unspecified),2.78% (inactive),107
CCN1/C(=C\c2ccc3ccccc3[n+]2CC)Sc2cc(C)ccc21,567% [fluoresces] (active),15.3
